Sampled rows, rich in hits. Any-hit rate of the full collection: about 1.8%.
GSTO1 inh: inhibitors of recombinant GSTO1, primary screen, counter-screen for RBBP9 inhibitor project, biochemical, fluorescence polarization; Glutathione S-transferase omega-1 (Homo sapiens), P78417; activity-based probe fluorescence polarization; inhibition, % at 5.96 µM; 300,000 tested, 1.1% active;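 active means inhibition above the campaign mean inhibition plus 3 SD, cut at about 35% in these data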
proCasp3 act: activators of human procaspase-3 D3A mutant, primary screen, biochemical, absorbance, PC-3 D3A mutant, single concentration | Caspase-3 (Homo sapiens), P42574 | recombinant procaspase-3 D3A, Ac-DEVD-pNA absorbance 405 nm | activation, % at 8.5 µM | 330,000 tested, 0.11% active | AID 463141, 2010;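 active means activation above the mean of all tested compounds plus 3 SD, cut at about 21% in these data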
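Assay system: Autoprocessing-dead procaspase-3 D3A mutant enzyme; also added: Ac-DEVD-pNA; doses: one concentration, 8.5 µM nominal, 0.8% DMSO; times: 1 h compound preincubation, 2 h substrate hydrolysis at 25 °C; technique: 405 nm absorbance of p-nitroaniline, reads at 0 and 120 min; measure: % activation between DMSO and enzyme-spiked controls; repeats: single replicate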
procasp7 counter: procaspase-7 activators, primary screen, counter-screen for procaspase-3 activator project, biochemical, absorbance, HTS, human. Caspase-7 (Homo sapiens), P55210. recombinant procaspase-7, Ac-DEVD-pNA absorbance 405 nm; D23A/D198A/D206A triple mutant, cannot self-cleave; scale: DMSO 0, 5 µM enzyme 100. activation, % at 8.5 µM. 330,000 tested, 0.093% active;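 active means percent activation above the screen-wide mean plus 3 SD, cut at about 25% in these data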
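Assay system: Uncleavable procaspase-7 mutant enzyme / Input: 2 µM procaspase-7 mutant as dispensed / Dosing: single nominal 8.5 µM compound dose, 0.8% DMSO final / Timing: 1 h enzyme–compound preincubation and 2 h substrate reaction, both 25 °C / Detection: p-Nitroaniline absorbance at 405 nm, read at 0 and 120 min / Replication: singlicate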
EBNA-1 inh: EBNA-1 DNA-binding inhibitors, primary screen, biochemical, fluorescence polarization; AID 1950, 2009; inhibition, % at 14.8 µM; 300,000 tested, 0.34% active; in the data active means inhibition above about 28%
ZTA DNA inh: ZTA (EBV) inhibition in EBNA-1 counter-screen. P03206. ZTA-DNA binding, fluorescence polarization. inhibition, % at 11 µM. 320,000 tested, 0.15% active. AID 2234; in the data active means inhibition above about 33%
Apaf-1 inh: inhibitors of human Apaf-1 apoptosome, primary screen, biochemical, DEVD-Rh110 fluorescence, uHTS. 330,000 tested, 0.71% active. reconstituted apoptosome caspase-3 activity. Apoptotic protease-activating factor 1 (Homo sapiens), O14727. inhibition, % at 20 µM; active means inhibition of at least 40% at 20 µM
Target sequence (O14727 whole entry, looked up): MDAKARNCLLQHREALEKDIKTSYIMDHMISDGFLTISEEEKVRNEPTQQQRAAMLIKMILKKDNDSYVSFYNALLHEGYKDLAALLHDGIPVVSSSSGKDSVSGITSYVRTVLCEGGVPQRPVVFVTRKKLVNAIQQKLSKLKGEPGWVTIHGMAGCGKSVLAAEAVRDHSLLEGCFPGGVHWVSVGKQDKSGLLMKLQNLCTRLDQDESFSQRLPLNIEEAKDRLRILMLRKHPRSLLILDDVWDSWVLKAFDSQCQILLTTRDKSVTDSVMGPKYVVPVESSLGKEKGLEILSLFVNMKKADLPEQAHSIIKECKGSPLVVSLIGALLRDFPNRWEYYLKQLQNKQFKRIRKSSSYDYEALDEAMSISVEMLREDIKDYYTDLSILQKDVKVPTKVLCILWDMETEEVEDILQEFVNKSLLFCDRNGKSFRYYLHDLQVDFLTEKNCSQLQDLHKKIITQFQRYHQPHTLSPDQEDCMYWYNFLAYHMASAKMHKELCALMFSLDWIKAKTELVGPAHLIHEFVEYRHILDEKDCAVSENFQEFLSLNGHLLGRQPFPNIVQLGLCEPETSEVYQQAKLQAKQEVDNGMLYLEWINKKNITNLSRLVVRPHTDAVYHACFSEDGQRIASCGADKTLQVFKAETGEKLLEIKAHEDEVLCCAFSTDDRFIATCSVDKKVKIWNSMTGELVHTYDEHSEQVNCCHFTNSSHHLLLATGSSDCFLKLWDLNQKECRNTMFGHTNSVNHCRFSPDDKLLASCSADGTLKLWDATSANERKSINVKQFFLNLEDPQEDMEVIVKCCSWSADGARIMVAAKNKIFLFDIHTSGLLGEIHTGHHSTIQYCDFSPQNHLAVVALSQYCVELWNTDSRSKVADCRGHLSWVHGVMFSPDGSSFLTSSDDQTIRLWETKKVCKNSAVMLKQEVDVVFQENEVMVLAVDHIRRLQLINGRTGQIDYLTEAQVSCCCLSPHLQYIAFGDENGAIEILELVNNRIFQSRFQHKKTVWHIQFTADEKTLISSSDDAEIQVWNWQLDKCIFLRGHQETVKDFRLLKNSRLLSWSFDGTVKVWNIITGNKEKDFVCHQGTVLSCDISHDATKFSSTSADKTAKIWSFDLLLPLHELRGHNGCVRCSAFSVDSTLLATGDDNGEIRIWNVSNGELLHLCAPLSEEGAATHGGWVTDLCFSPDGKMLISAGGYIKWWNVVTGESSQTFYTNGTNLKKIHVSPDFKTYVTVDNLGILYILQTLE
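Material: reconstituted apoptosome with Apaf-1, cytochrome c, caspase-9, procaspase-3, dATP. Technique: Rh110 fluorescence intensity. Buffer or medium: pH 7.5 Hepes buffer with CHAPS, BSA, DTT. Times: 30 min plus 50 min, RT.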
Apaf-1 inh conf: Apaf-1 inhibitors, single-dose retest, confirmation, biochemical, fluorescence, DEVD-Rh110, 20 µM; shares compounds with Apaf-1 inh; reconstituted apoptosome, caspase-3 DEVD-Rh110 fluorescence; inhibition, % at 20 µM; 1,800 tested, 25% active; AID 504614, 2011;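 active means mean inhibition of at least 40% at 20 µM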
Rh110 interf inh: Rh110 fluorescence interference by putative Apaf-1 inhibitors, confirmation, artefact control for Apaf-1 inhibitor project, biochemical, 20 µM; shares compounds with Apaf-1 inh; quenched caspase reaction; activation (fluorescence interference), % at 20 µM; 1,800 tested, under 10 active;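 active means signal rise of 40% or more at 20 µM, treated as a fluorescence artifact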
Apaf1 inh interf: fluorescence interference of Apaf-1 inhibitor hits, dose response, artefact control for Apaf-1 inhibitor project | 460 tested, under 10 active | fluorescence interference counterscreen, Apaf-1 assay format | IC50, µM | shares compounds with Apaf-1 inh; call rule not given here
Each line names hits and unclear results; the compound was inactive in the other large screens (follow-up assays come after a bar, where shown).

Oc1ccc(C=Nc2ccccc2-c2nc3ccccc3[nH]2)c(O)c1	none
O=C1CN(c2ccccc2Cl)C(=O)CN1c1ccccc1Cl	none
CCOC(=O)N1CCN(c2cc(NCCC(=O)O)c3c4c(onc24)-c2ccccc2C3=O)CC1	GSTO1 inh 60, EBNA-1 inh 118, ZTA DNA inh 177, Apaf-1 inh 75 | Apaf-1 inh conf 54 | Rh110 interf inh inactive | Apaf1 inh interf 6.3
COc1cc(C(=O)OCC(=O)c2ccccc2)cc2c1OCCO2	none (no result: GSTO1 inh, EBNA-1 inh)
Cc1cc(C)c(C(=O)COC(=O)c2nn(C)c(=O)c3ccccc23)cc1C	none (no result: GSTO1 inh, EBNA-1 inh)
COC(=O)C1=C(C)N(Cc2ccccc2)C(=S)N[C@H]1c1cccc(F)c1	none
CC1CCN(C(=O)COC(=O)C2CCN(S(=O)(=O)c3ccc(Cl)c(C(F)(F)F)c3)CC2)CC1	none
CCN(c1ccccc1)S(=O)(=O)c1cccc(C(=O)NCCN2CCOCC2)c1	Apaf-1 inh 44 (no result: GSTO1 inh, EBNA-1 inh) | Apaf-1 inh conf inactive | Rh110 interf inh inactive
COc1ccc2c(c1)c1nc3ccccc3nc1n2Cc1ccc(OC(C)C)c(OC)c1	none
COCCn1cnc2c1c(=O)n(CC(=O)NCC(F)(F)F)c(=O)n2Cc1ccccc1	none
Cc1ccc(N=c2ssnc2Cl)cc1	none
C[C@@H](CSc1ccc(Br)cc1)CN1CC[C@H](NC(=O)OCc2ccccc2)CCC1=O	Apaf-1 inh 40 (no result: GSTO1 inh, EBNA-1 inh, ZTA DNA inh) | Apaf-1 inh conf inactive | Rh110 interf inh inactive
Cc1cccc(NC(=S)Nc2cccc3ccccc23)c1	Apaf-1 inh 93.3 | Apaf-1 inh conf inactive | Rh110 interf inh inactive
CCOc1ccccc1Oc1c(C)oc2c(CN3CCN(CCO)CC3)c(O)ccc2c1=O	none
O=C(C[C@H]1C[C@H](C(=O)N2CCOCC2)[C@@]2(CCC3CCCC3)c3[nH]c4ccc(Cl)cc4c3CCN2C1=O)NCCCn1ccnc1	Apaf-1 inh 58 (no result: GSTO1 inh, EBNA-1 inh, ZTA DNA inh) | Apaf-1 inh conf inactive | Rh110 interf inh inactive
CCOC(=O)C1=C(C)NC(C)=C(C(=O)OCC)C1C(=O)OCC(=O)N(C)Cc1ccccc1	none (no result: GSTO1 inh, EBNA-1 inh, ZTA DNA inh)
O=c1c2ccccc2sc2ccc(NCCCN3CCOCC3)cc12	none
CCOC(=O)C1Nc2ccc(Br)cc2C2C=CCC12 (configuration not stated)	none
Cc1ccc(S(=O)(=O)N2CCCC(C(=O)Nc3cccnc3)C2)cc1 (configuration not stated)	none
O=C(C[C@H]1C[C@H](C(=O)N2CCCCC2)[C@@]2(CCc3ccccc3)c3[nH]c4ccc(Cl)cc4c3CCN2C1=O)NCCc1ccccn1	none (no result: GSTO1 inh, EBNA-1 inh, ZTA DNA inh)
CCOC(=O)CSc1nc2sc3c(c2c(=O)[nH]1)CC(C)(CC)OC3 (configuration not stated)	none
COc1ccc(-n2nc(C(=O)NCC(=O)NC3CCCC(C)C3C)c3ccccc3c2=O)c(OC)c1 (configuration not stated)	Apaf-1 inh 55 | Apaf-1 inh conf 62 | Rh110 interf inh inactive | Apaf1 inh interf inactive
COc1ccc(S(=O)(=O)N2CCOCC2)cc1NC(=O)C1COc2ccccc2O1 (configuration not stated)	none
CCOc1ccc(NS(=O)(=O)c2ccc(C(=O)N(CC)CC(=O)NCc3cccs3)cc2)cc1	Apaf-1 inh 61.2 | Apaf-1 inh conf inactive | Rh110 interf inh inactive
Cc1nc2ccccn2c1C(=O)/C=C/c1ccc(F)cc1	none
Cc1sc2ncnc(N3CCC(C(=O)Nc4ccc(Cl)c(Cl)c4)CC3)c2c1C	Apaf-1 inh 42 (no result: GSTO1 inh, EBNA-1 inh) | Apaf-1 inh conf inactive | Rh110 interf inh inactive
CC1=C(CC(=O)c2ccccc2)C(=O)c2ccccc2C1=O	GSTO1 inh 51, Apaf-1 inh 45 | Apaf-1 inh conf 40 | Rh110 interf inh inactive | Apaf1 inh interf inactive
Cc1ccc2nc(N(CCCN(C)C)C(=O)CCc3ccccc3)sc2c1	none (no result: Apaf-1 inh)
CCOC(=O)c1ccc(-n2[nH]c(-c3ccccc3)cc2=O)cc1	GSTO1 inh 36, Apaf-1 inh 43 | Apaf-1 inh conf inactive | Rh110 interf inh inactive
CC(NC(=O)C1CCN(C(=O)[C@@H]2Cc3ccccc3CN2)CC1)c1ccccc1 (some centres not stated)	none
COc1ccc(C(=O)COC(=O)CCCN=C2NS(=O)(=O)c3ccccc32)c(OC)c1	Apaf-1 inh 51 | Apaf-1 inh conf inactive | Rh110 interf inh inactive
CCC(CO)Oc1cc(NCc2ccncc2)c2ncn(C(C)C)c2c1 (configuration not stated)	Apaf-1 inh 41 (no result: GSTO1 inh, EBNA-1 inh, ZTA DNA inh) | Apaf-1 inh conf inactive | Rh110 interf inh inactive
Oc1cccc(/C=N/Nc2cc(N3CCCC3)nc(N3CCCC3)n2)c1	GSTO1 inh 36, Apaf-1 inh 97 | Apaf-1 inh conf 99 | Rh110 interf inh inactive | Apaf1 inh interf inactive
COCCn1c(SCC(=O)NNC(=O)c2cc(Cl)ccc2OC)nnc1-c1ccncc1	Apaf-1 inh 49 (no result: GSTO1 inh, EBNA-1 inh) | Apaf-1 inh conf inactive | Rh110 interf inh inactive
Cc1cc(C(=O)COC(=O)c2cccnc2Cl)c(C)n1C	none (no result: GSTO1 inh, EBNA-1 inh, ZTA DNA inh)
COc1ccc(-n2nc(C(=O)NCC(=O)NC3CCCC(C)C3C)c3ccccc3c2=O)cc1 (configuration not stated)	Apaf-1 inh 51 | Apaf-1 inh conf inactive | Rh110 interf inh inactive
O=C(Nc1nc2c(F)cc(F)cc2s1)c1ccc([N+](=O)[O-])o1	none
NC(C(=O)O)C(c1ccccc1)C(F)F (configuration not stated)	none
COC(CNC(=O)c1ccc2c3c(onc13)-c1ccccc1C2=O)OC	Apaf-1 inh 73 | Apaf-1 inh conf 57 | Rh110 interf inh inactive | Apaf1 inh interf inactive
CC(=O)N(/N=C1\Sc2ccccc2C1=O)c1ccc(C)cc1C	Apaf-1 inh 43 | Apaf-1 inh conf inactive | Rh110 interf inh inactive
CCN(C(=S)Nc1cccnc1)c1ccccc1	none
Oc1ccc(C=Nc2cccc3ncccc23)c(O)c1	Apaf-1 inh 87 | Apaf-1 inh conf inactive | Rh110 interf inh inactive

Bioassay records (PubChem)
